Holding throughout (assay type): functional
Assay [1] has as its system Mus musculus. Nature of the assay: Average weight change on day 5 in mice infected by P-388 leukemia when treated with a dose of 128 mg/Kg of compound. The method, boiled down:
(§1)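 P-388 leukemia kept as ascites in DBA/2 mice; 10⁶ cells implanted into female CDF₁ mice (16–20 g), six mice per dose, 10 untreated leukemia controls. Compound dissolved in water with Tween 80 and given as a single ip injection on day 1 after implant, within 15 min of dissolving. Body weight change averaged on day 5.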

The subject of assay [2] is Mus musculus. Nature of the assay: Average weight change on day 5 in mice infected by P-388 leukemia when treated with a dose of 32 mg/Kg of compound. The method in brief: as §1
Assay [3] relates to Mus musculus. Nature of the assay: Median survival time (MST) of treated mice infected by P-388 leukemia, as percent of the MST of untreated controls when treated with a dose of 64 mg/Kg of compound. The method in brief:
(§2)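 P-388 leukemia kept as ascites in DBA/2 mice. CDF1 female mice (16–20 g) received 10⁶ cells; six mice per dose and 10 untreated leukemia controls. Drug in water with Tween 80, given within 15 min of dissolution as a single ip injection on day 1 after implant. Mice observed until death; %T/C is treated over control median survival time. Average weight change taken on day 5.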

In assay [4] the test system is Mus musculus. As to the kind of experiment: Average weight change on day 5 in mice infected by P-388 leukemia when treated with a dose of 64 mg/Kg of compound. The method, boiled down: as §1
In assay [5] the test system is Mus musculus. As to the kind of experiment: Median survival time (MST) of treated mice infected by P-388 leukemia, as percent of the MST of untreated controls when treated with a dose of 32 mg/Kg of compound. The method, boiled down: as §2
For assay [6], the system named is Mus musculus. As to the kind of experiment: Average weight change on day 5 in mice infected by P-388 leukemia when treated with a dose of 256 mg/Kg of compound. The method, boiled down:
as §1

The subject of assay [7] is Mus musculus. Nature of the assay: Median survival time (MST) of treated mice infected by P-388 leukemia, as percent of the MST of untreated controls when treated with a dose of 16 mg/Kg of compound. The method, boiled down: as §2
In assay [8] the test system is Mus musculus. Nature of the assay: Average weight change on day 5 in mice infected by P-388 leukemia when treated with a dose of 8 mg/Kg of compound. The method, boiled down: as §1
The test system of assay [9] is Mus musculus. As to the kind of experiment: Median survival time (MST) of treated mice infected by P-388 leukemia, as percent of the MST of untreated controls when treated with a dose of 256 mg/Kg of compound. The method, boiled down: as §2
The subject of assay [10] is Mus musculus. Nature of the assay: Average weight change on day 5 in mice infected by P-388 leukemia when treated with a dose of 16 mg/Kg of compound. The method, boiled down: as §1
Assay [11] has as its system Mus musculus. Nature of the assay: Median survival time (MST) of treated mice infected by P-388 leukemia, as percent of the MST of untreated controls when treated with a dose of 8 mg/Kg of compound. The method in brief:
as §2

For assay [12], the system named is Mus musculus. As to the kind of experiment: Median survival time (MST) of treated mice infected by P-388 leukemia, as percent of the MST of untreated controls when treated with a dose of 128 mg/Kg of compound. The method, boiled down: as §2
In assay [13] the test system is Mus musculus. Nature of the assay: Average weight change on day 5 in mice infected by P-388 leukemia when treated with a dose of 200 mg/Kg of compound. The method in brief:
as §2

Assay [14] concerns Mus musculus. Nature of the assay: Median survival time (MST) of treated mice infected by P-388 leukemia, as percent of the MST of untreated controls when treated with a dose of 50 mg/Kg of compound. The method, boiled down: as §2
The test system of assay [15] is Mus musculus. Nature of the assay: Average weight change on day 5 in mice infected by P-388 leukemia when treated with a dose of 50 mg/Kg of compound. The method, boiled down:
as §2

The test system of assay [16] is Mus musculus. As to the kind of experiment: Median survival time (MST) of treated mice infected by P-388 leukemia, as percent of the MST of untreated controls when treated with a dose of 400 mg/Kg of compound. The method in brief: as §2
In assay [17] the test system is Mus musculus. As to the kind of experiment: Average weight change on day 5 in mice infected by P-388 leukemia when treated with a dose of 400 mg/Kg of compound. The method in brief: as §2
The test system of assay [18] is Mus musculus. Nature of the assay: Median survival time (MST) of treated mice infected by P-388 leukemia, as percent of the MST of untreated controls when treated with a dose of 100 mg/Kg of compound. The method in brief:
as §2

Assay [19] relates to Mus musculus. As to the kind of experiment: Median survival time (MST) of treated mice infected by P-388 leukemia, as percent of the MST of untreated controls when treated with a dose of 200 mg/Kg of compound. The method, boiled down: as §2
In assay [20] the test system is Mus musculus. Nature of the assay: Average weight change on day 5 in mice infected by P-388 leukemia when treated with a dose of 100 mg/Kg of compound. The method in brief:
as §2

AWC and T/C data for 2 compounds are collected here from ChEMBL document CHEMBL1124137, “Synthesis and testing of quinone-based bis(2,2-dimethyl-1-aziridinyl)phosphinyl carbamates as radiation-potentiating antitumor agents” (1988).

In the case of `CC1(C)CN1P(=O)(NC(=O)OCC/N=C1C(O)=C(Cl)/C(=N\CCOC(=O)NP(=O)(N2CC2(C)C)N2CC2(C)C)C(O)=C/1Cl)N1CC1(C)C` (stereo not given), the AWC is on record as -0.9 g in the assay with Mus musculus [1]; -0.6 g with Mus musculus [2]; -1.2 g with Mus musculus [4]; -2.1 g with Mus musculus [6]; -0.4 g in the assay with Mus musculus [8]; -1.1 g in the assay with Mus musculus [10]. For the same compound, the T/C with Mus musculus [3] amounted to 124%; in the assay with Mus musculus [5], 129%; in the assay on Mus musculus [7] it was 124%; in the assay on Mus musculus [9], 165%; in the assay with Mus musculus [11] it was 118%; in the assay on Mus musculus [12] it was 135%.
On to `CCOC(=O)NP(=O)(N1CC1(C)C)N1CC1(C)C` (stereo not given) [METUREDEPA], for which the AWC is given as -0.2 g with Mus musculus [13], -0.7 g in the assay with Mus musculus [15], -1.3 g with Mus musculus [17] and -0.4 g in the assay on Mus musculus [20]. The T/C turned out to be 163% in the assay on Mus musculus [14], 244% in the assay on Mus musculus [16], 181% in the assay with Mus musculus [18] and 231% in the assay on Mus musculus [19].
